This passage reports folding enthalpy and Tm results from the array DNA melting data of Ke et al. (doi:10.1101/2024.01.08.574731).

The nature of data set [1]: folding enthalpy; higher = less favourable; fluorescence melt of hairpins on a sequencing array, two-state fit. As to conditions: sodium 0.088 M. A digest of the protocol:
(§1)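 Library hairpins on a sequenced MiSeq flow cell carried annealed Cy3 and quencher oligos, and their Cy3 fluorescence was imaged in 50 mM Na-HEPES pH 8.0 with 25 mM NaCl, in 2.5 °C steps up to 60 °C. Signals were normalised to Cy3 before quenching and to control constructs. Melting temperature and folding enthalpy were obtained from bootstrapped two-state fits, combined by inverse-variance weighting across four replicates, and the fitted temperatures were then raised by 9.35 °C to match UV melts.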

Data set [2] can be described thus: melting temperature; fluorescence melt of hairpins on a sequencing array, two-state fit, raised by 9.35 °C to match UV melts. As to conditions: sodium 0.088 M. The method in brief: as §1

With GTGTCCGAAAGGAAACAC ((((((....)))..))), the folding enthalpy in data set [1] was -22.4 kcal/mol. Further, the Tm in data set [2] was 46.5 °C.
On the same counts, the results for GTGTCCGAAAGGAACCAC ((((((....)))..))) are -12.6 kcal/mol and 35.3 °C.
For the sequence GTGTCCGAAAGGAATCAC ((((((....)))..))), the folding enthalpy in data set [1] was -17.3 kcal/mol. Further, in data set [2], the Tm was 34.3 °C.
On the same counts, the results for GTGTCCGAAAGGACTCAC ((((((....)))..))) are -10 kcal/mol and 39.4 °C.
On the same counts, the results for GTGTCCGAAAGGAGCCAC ((((((....)))..))) are -14.5 kcal/mol and 33.5 °C.
In the same order, the values of GTGTCCGGAAACGAACAC ((((.((....)).)))) are -32.5 kcal/mol and 45.4 °C.
Consider GTGTCGACGAAAGTCCAC (((..(((....)))))), for which, in data set [1], the folding enthalpy was -17.8 kcal/mol. The Tm in data set [2] amounted to 37.2 °C.
On the same counts, the results for GTGTCGGCGAAAGCCCAC (((..(((....)))))) are -13.5 kcal/mol and 43.8 °C.
In the same order, the values of GTGTCGGGAAACCGATGC (..((((....))))..) are -23.8 kcal/mol and 46 °C.
For GTGTCTCCGAAAGGACAC (((..(((....)))))), in data set [1], the folding enthalpy was -25.1 kcal/mol. Further, in data set [2], the Tm was found to be 45.7 °C.
In the same order, the values of GTGTCTGCGAAAGCACAC (((..(((....)))))) are -14.6 kcal/mol and 43.8 °C.
On the same counts, the results for GTGTCTGGAAACAGATGC (..((((....))))..) are -20.7 kcal/mol and 40.2 °C.
In the same order, the values of GTGTGAGAAATCACAC ((((((....)))))) are -30.9 kcal/mol and 55.8 °C.
For the sequence GTGTGAGGAAACCCACAC (((((.(....).))))), the folding enthalpy in data set [1] is -31.7 kcal/mol. The Tm in data set [2] is 48.3 °C.
In the same order, the values of GTGTGCGAAAGCACCAC ((((((....))).))) are -9.37 kcal/mol and 51 °C.
On to GTGTGCGAAAGCACTCAC ((((((....)))..))), for which, in data set [1], the folding enthalpy is -8.88 kcal/mol. For the same sequence, the Tm in data set [2] is 41.8 °C.
In the same order, the values of GTGTGCGAAAGCAGCAC ((((((....))).))) are -20.1 kcal/mol and 52.5 °C.
On to GTGTGCGAAAGCATGCAC ((((((....)))..))), for which the folding enthalpy in data set [1] was -16.1 kcal/mol. The Tm in data set [2] is 45.1 °C.
In the same order, the values of GTGTGCGGAAACGCATAC ((.((((....)))).)) are -37 kcal/mol and 54.6 °C.
In the same order, the values of GTGTGGAAACACAC (((((....))))) are -25.8 kcal/mol and 60.6 °C.
In the same order, the values of GTGTGGCGAAAGCCCCAC (((.(((....))).))) are -23.5 kcal/mol and 51.3 °C.
GTGTGGGGAAACCCATAC ((.((((....)))).)): the folding enthalpy in data set [1] is -30.9 kcal/mol. Moreover, in data set [2], the Tm was determined as 49.2 °C.
On the same counts, the results for GTGTGGGGAAACCTACAC ((((.((....)).)))) are -32.6 kcal/mol and 50.6 °C.
In the same order, the values of GTGTGGGGAAACCTGCAC (((..((....))..))) are -31.9 kcal/mol and 44.8 °C.
In the same order, the values of GTGTGTACGAAAGTACAC (((..(((....)))))) are -14.8 kcal/mol and 64.2 °C.
Turning to GTGTGTGGAAACGCATAC ((.((.(....).)).)), the folding enthalpy in data set [1] is -22.9 kcal/mol. For the same sequence, the Tm in data set [2] is 36 °C.
In the same order, the values of GTGTTAACGAAAGTTCAC (((..(((....)))))) are -12.5 kcal/mol and 34.9 °C.
Regarding GTGTTACGAAAGTATCAC (((.(((....))).))), the folding enthalpy in data set [1] is -30.7 kcal/mol. The Tm in data set [2] amounted to 46.8 °C.
In the same order, the values of GTGTTAGCGAAAGCTCAC (((..(((....)))))) are -21.9 kcal/mol and 44.2 °C.
On the same counts, the results for GTGTTCCGAAAGGATCAC (((.(((....))).))) are -34.4 kcal/mol and 51.5 °C.
GTGTTCGAAAGAAAACAC ((((((....)))..))): the folding enthalpy in data set [1] was -22.6 kcal/mol. Moreover, the Tm in data set [2] turned out to be 38.2 °C.
In the same order, the values of GTGTTCGAAAGAACAC ((((((....)))))) are -31.5 kcal/mol and 68.6 °C.
In the same order, the values of GTGTTCGAAAGAATACAC ((((((....)))..))) are -22.9 kcal/mol and 42.6 °C.
GTGTTCGGAAACGAACAC (((((((....))))))): the folding enthalpy in data set [1] was -36.3 kcal/mol. In addition, the Tm in data set [2] was determined as 67.9 °C.
On the same counts, the results for GTGTTCGGAAACGAATAC ((.((((....)))).)) are -31.7 kcal/mol and 49.2 °C.
On the same counts, the results for GTGTTGGGAAACCAACGC (.(((((....))))).) are -32.8 kcal/mol and 54.2 °C.
On the same counts, the results for GTGTTGGGAAACTAACGC (.(((.(....).))).) are -25.5 kcal/mol and 35.9 °C.
GTGTTTCGAAAGAACAC (((.(((....)))))): the folding enthalpy in data set [1] was -32.3 kcal/mol. Moreover, the Tm in data set [2] was determined as 46.9 °C.
In the same order, the values of GTTAAAGCGAAAGCTAAC (((..(((....)))))) are -10.3 kcal/mol and 35.6 °C.
On the same counts, the results for GTTAACCGAAAGGTAAAC (((.(((....))).))) are -25.2 kcal/mol and 41.9 °C.
In the same order, the values of GTTAACGAAAGTTAAAC ((((((....))).))) are -16.7 kcal/mol and 36 °C.
Regarding GTTAACGAAAGTTCAAC ((((((....))).))), the folding enthalpy in data set [1] was -12.2 kcal/mol. Moreover, the Tm in data set [2] was found to be 26.5 °C.
GTTAACGAAAGTTGAAC ((((((....))).))): the folding enthalpy in data set [1] is -12.8 kcal/mol. In addition, the Tm in data set [2] was 28.2 °C.
With GTTAACGCGAAAGCGAAC (((..(((....)))))), the folding enthalpy in data set [1] was -8.96 kcal/mol. In addition, the Tm in data set [2] was 32.9 °C.
For GTTAACGGAAACGCTAAC ((((.((....)).)))), in data set [1], the folding enthalpy is -28.1 kcal/mol. The Tm in data set [2] was 36.2 °C.
In the same order, the values of GTTAACGGAAACGTTGAC ((.((((....)))).)) are -26.9 kcal/mol and 46.3 °C.
On the same counts, the results for GTTAAGGAAACTTAAC ((((((....)))))) are -29 kcal/mol and 43 °C.
In the same order, the values of GTTAATGGAAACGTTAAC (((((.(....).))))) are -29.2 kcal/mol and 35.7 °C.
For the sequence GTTACACGAAAGTGGAAC (((.(((....))).))), in data set [1], the folding enthalpy was -36.7 kcal/mol. Also, the Tm in data set [2] came to 56.7 °C.
In the same order, the values of GTTACAGGAAACCGTAAC (((((.(....).))))) are -35.6 kcal/mol and 39.4 °C.
On the same counts, the results for GTTACAGGAAACTGTAAC (((((((....))))))) are -42.8 kcal/mol and 55.5 °C.
GTTACCGAAAGGTTAAAC ((((((....)))..))): in data set [1], the folding enthalpy is -9.83 kcal/mol. Moreover, the Tm in data set [2] turned out to be 30.6 °C.
In the case of GTTACCGGAAACGGTAAC (((((((....))))))), the folding enthalpy in data set [1] was -42.4 kcal/mol. Moreover, the Tm in data set [2] was found to be 63.2 °C.
In the same order, the values of GTTACGCGAAAGCGAAC (((.(((....)))))) are -13.7 kcal/mol and 40 °C.
GTTACGCGAAAGCGGAAC (((.(((....))).))): the folding enthalpy in data set [1] is -26.8 kcal/mol. Also, in data set [2], the Tm is 67.5 °C.
On the same counts, the results for GTTACGGAAACGTAAC ((((((....)))))) are -38.1 kcal/mol and 56.8 °C.
GTTACGGCGAAAGCCAAC (((..(((....)))))): in data set [1], the folding enthalpy was -8.79 kcal/mol. In addition, the Tm in data set [2] was determined as 25 °C.
For the sequence GTTACGGGAAACCGTAGC (.(((((....))))).), in data set [1], the folding enthalpy was -18.3 kcal/mol. Moreover, the Tm in data set [2] was 48.5 °C.
On the same counts, the results for GTTACGTCGAAAGACAAC (((..(((....)))))) are -10.3 kcal/mol and 24.5 °C.
On the same counts, the results for GTTACTCGAAAGAGGAAC (((.(((....))).))) are -36.2 kcal/mol and 53.6 °C.
On the same counts, the results for GTTAGCCCGAAAGGGAAC (((..(((....)))))) are -11.5 kcal/mol and 28.1 °C.
On to GTTAGCGGAAACGCTAAC (((((((....))))))), for which the folding enthalpy in data set [1] was -42.7 kcal/mol. Besides, the Tm in data set [2] came out at 66.7 °C.
In the same order, the values of GTTAGCGGAAACGCTGAC ((.((((....)))).)) are -29.4 kcal/mol and 52.3 °C.
On the same counts, the results for GTTAGGAAACTAAC (((((....))))) are -15.7 kcal/mol and 41.4 °C.
In the same order, the values of GTTAGGACGAAAGTCAAC (((..(((....)))))) are -10.7 kcal/mol and 28.8 °C.
On to GTTAGGCGAAAGCCAAAC (((.(((....))).))), for which the folding enthalpy in data set [1] was -15.9 kcal/mol. For the same sequence, in data set [2], the Tm came to 50.3 °C.
GTTAGGGGAAACCCTAAC (((((((....))))))): the folding enthalpy in data set [1] is -40.5 kcal/mol. Besides, in data set [2], the Tm came out at 57.9 °C.
As to GTTAGGGGAAACTCTAAC (((((.(....).))))), in data set [1], the folding enthalpy is -29.2 kcal/mol. The Tm in data set [2] worked out at 38.3 °C.
In the same order, the values of GTTAGGTCGAAAGACAAC (((..(((....)))))) are -11.1 kcal/mol and 27.2 °C.
In the same order, the values of GTTAGTCGAAAGACAAAC (((.(((....))).))) are -21.9 kcal/mol and 41.2 °C.
In the case of GTTAGTCGAAAGACAAC (((.(((....)))))), the folding enthalpy in data set [1] is -20.4 kcal/mol. Also, the Tm in data set [2] is 39.5 °C.
In the same order, the values of GTTATCCGAAAGGAGAAC (((.(((....))).))) are -37.4 kcal/mol and 51.1 °C.
Regarding GTTATCGAAAGATAAAC ((((((....))).))), the folding enthalpy in data set [1] is -20.9 kcal/mol. Besides, in data set [2], the Tm was 32.9 °C.
